# Publication PMC10663723 (RSC Advances, 2023)
# Experiments:
# [1] = tested on: cervical cancer cells (HeLa); test: MTT cell viability assay, HeLa cells; assay type: cell-based; details: Homo sapiens, 48 h, read-out: EC50, HeLa
# Procedure, shortened: (§1)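 Cells plated at 10000/well in DMEM with 10% FBS and incubated 20 h at 37 °C, 5% CO2. Test compound (20 mg mL−1 DMSO stock, diluted in medium) was applied at 0.1–100 μg mL−1 for 48 h; 0.5% final DMSO served as vehicle control. MTT (0.5 mg mL−1) was added for 4 h at 37 °C in the dark, formazan was dissolved in DMSO, and absorbance was read at 570 nm.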
# [2] = tested on: triple-negative breast cancer cells (MDA-MB-231); test: MTT cell viability assay, MDA-MB-231 cells; assay type: cell-based, human; details: CC50 HFF / EC50 MDA-MB-231
# Procedure, shortened: as §1
# [3] = MTT cell viability assay, HFF cells; assay type: cell-based; details: human, HFF cells (non-cancer human foreskin fibroblasts)
# Procedure, shortened: as §1
# lung cancer cells (A549) = test: MTT cell viability assay, A549 cells; assay type: cell-based, human
# Procedure, shortened: as §1
structure (smiles),measurement,setting,value
COc1cccc2c1C(=O)c1c(O)c3c(c(O)c1C2=O)C[C@@](O)(C(=O)CO)C[C@@H]3O[C@H]1C[C@H](N)[C@H](O)[C@H](C)O1 [doxorubicin],EC50,[1],1.69 µg/mL
same,SI (selectivity index) MDA-MB-231 with respect to HFF cells,[2],2.73
same,CC50 at 48 h,[3],8.96 µg/mL
same,SI (selectivity index) A549 with respect to HFF cells,lung cancer cells (A549); CC50 HFF / EC50 A549,2.83
same,EC50,"lung cancer cells (A549); Homo sapiens, A549, 48 h, read-out: EC50, A549",2.68 µg/mL
